Assay results: PubChem BioAssay AID504830 (Southern Research Specialized Biocontainment Screening …, 2011)

System: HEp-2 cells, RSV plaque reduction, virus titer
Assay: RSV plaque-forming yield inhibition – cell-based, plaque reduction (AID 504830)
Conditions: at 25 µM; hits give low values
In short: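 Assay system: HEp-2 cells infected with respiratory syncytial virus Long strain; Signal: HEp-2 plaque titration, 1% Avicel overlay, six days, neutral red stain; Doses: compound added after virus wash, 0.5% DMSO final; Schedule: 48 h compound exposure at 37 °C after infection.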

How did the log virus titer change turn out when `COc1ccc(C)c(NC(=O)[C@@H]2CCCN2S(=O)(=O)c2cccc3cccnc23)c1` was run?
Its log virus titer change is -1.

With `Cc1ccc(C)c(NC(=O)[C@@H]2CCCN2S(=O)(=O)c2cccc3cccnc23)c1` as the compound, how does the log virus titer change read?
The log virus titer change was -2.

Which log virus titer change does the source give for `Cc1ccc(NC(=O)C2CCCN2S(=O)(=O)c2cccc3cccnc23)c(C)c1` (centres undefined) here?
Its log virus titer change is -2.1.

`Cc1ccc(NC(=O)[C@@H]2CCCN2S(=O)(=O)c2cccc3cccnc23)c(C)c1` was tested. Which log virus titer change did it give?
Its log virus titer change is -1.
